Among the data in ChEMBL document CHEMBL1149657, “Benzylamine histamine H(3) antagonists and serotonin reuptake inhibitors” (Bioorg Med Chem Lett, 2007) are Ki and concentration values, retold here.

For series [1], the target named is Sodium-dependent serotonin transporter (Homo sapiens, UniProt P31645). As to the kind of experiment: Binding affinity to human SERT.
The target of series [2] is Sodium-dependent noradrenaline transporter (Homo sapiens, UniProt P23975). Briefly: Binding affinity to human NET. The procedure, abridged:
(§1)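 Human NET and DAT Ki values from one experiment run in triplicate.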

Series [3] concerns the target Sodium-dependent dopamine transporter (Homo sapiens, UniProt Q01959). Briefly: Binding affinity to human DAT. The procedure, abridged:
as §1

The next series addresses Histamine H3 receptor (Homo sapiens, UniProt Q9Y5N1). As to the kind of experiment: Binding affinity to human histamine H3 receptor.
The nature of series [4]: Drug level in rat brain at 10 mg/kg, po after 3 hrs. The settings on record: read-out: Drug uptake. The series is classed as ADME, organism-based. On the set-up: dose 10 mg/kg, route oral.
The nature of series [5]: Plasma concentration in rat at 10 mg/kg, po after 1 hr. The series is classed as ADME, organism-based. On the set-up: dose 10 mg/kg, route oral.
The nature of series [6]: Drug level in rat brain at 10 mg/kg, po after 1 hr. The series is classed as ADME, organism-based. On the set-up: dose 10 mg/kg, route oral. The settings on record: read-out: Drug uptake.
Series [7] in a line: Plasma concentration in rat at 10 mg/kg, po after 3 hrs. The class given is ADME, organism-based. More on the design: dose 10 mg/kg, route oral.
A short description of series [8]: Plasma concentration in rat at 10 mg/kg, po after 6 hrs. The class given is ADME, organism-based. On the set-up: dose 10 mg/kg, route oral.
Series [9] is described as follows: Drug level in rat brain at 10 mg/kg, po after 6 hrs. The class given is ADME, organism-based. More on the design: dose 10 mg/kg, route oral. To be noted: read-out: Drug uptake.
For series [10], the target named is Sodium-dependent serotonin transporter (Rattus norvegicus, UniProt P31652). As to the kind of experiment: Binding affinity to rat SERT.
Chain of Sodium-dependent serotonin transporter (Rattus norvegicus, UniProt P31652) (P31652 whole entry): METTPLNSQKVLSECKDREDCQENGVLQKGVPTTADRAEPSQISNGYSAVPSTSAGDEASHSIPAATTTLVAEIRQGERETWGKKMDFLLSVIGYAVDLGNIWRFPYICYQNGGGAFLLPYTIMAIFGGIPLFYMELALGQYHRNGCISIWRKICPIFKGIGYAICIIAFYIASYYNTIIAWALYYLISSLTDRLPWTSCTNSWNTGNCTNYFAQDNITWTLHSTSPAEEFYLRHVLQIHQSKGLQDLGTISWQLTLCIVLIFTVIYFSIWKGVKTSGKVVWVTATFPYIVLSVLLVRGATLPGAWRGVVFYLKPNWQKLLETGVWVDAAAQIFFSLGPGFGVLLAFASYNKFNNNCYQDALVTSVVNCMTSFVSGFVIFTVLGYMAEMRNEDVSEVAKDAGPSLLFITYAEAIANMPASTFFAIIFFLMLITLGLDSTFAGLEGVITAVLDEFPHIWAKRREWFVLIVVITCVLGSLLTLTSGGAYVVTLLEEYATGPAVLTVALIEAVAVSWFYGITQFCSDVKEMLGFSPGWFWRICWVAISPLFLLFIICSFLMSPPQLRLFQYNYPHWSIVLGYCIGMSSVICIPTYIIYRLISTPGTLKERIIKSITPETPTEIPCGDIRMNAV

Broadly, the Ki is the equilibrium dissociation constant of an inhibitor or competing ligand from its target. Low readings indicate a stronger hold on the target, high ones a looser hold on the target.

Chain of Sodium-dependent dopamine transporter (Q01959 whole entry): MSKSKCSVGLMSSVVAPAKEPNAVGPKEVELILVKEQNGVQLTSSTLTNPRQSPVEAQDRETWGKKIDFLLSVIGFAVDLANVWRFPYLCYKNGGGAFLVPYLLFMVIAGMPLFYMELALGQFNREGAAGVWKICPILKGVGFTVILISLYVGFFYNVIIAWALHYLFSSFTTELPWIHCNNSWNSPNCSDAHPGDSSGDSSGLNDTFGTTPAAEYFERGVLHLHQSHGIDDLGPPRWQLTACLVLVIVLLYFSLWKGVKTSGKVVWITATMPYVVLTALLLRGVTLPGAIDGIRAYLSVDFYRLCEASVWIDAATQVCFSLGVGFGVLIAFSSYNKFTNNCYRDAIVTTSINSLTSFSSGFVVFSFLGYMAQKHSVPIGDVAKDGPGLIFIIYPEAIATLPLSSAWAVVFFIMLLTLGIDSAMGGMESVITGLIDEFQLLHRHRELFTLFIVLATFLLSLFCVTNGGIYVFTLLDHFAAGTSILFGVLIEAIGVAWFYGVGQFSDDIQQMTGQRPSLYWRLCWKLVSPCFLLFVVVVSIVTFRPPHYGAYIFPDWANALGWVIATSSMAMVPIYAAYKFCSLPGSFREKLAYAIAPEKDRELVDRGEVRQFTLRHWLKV
Chain of Sodium-dependent serotonin transporter (Homo sapiens, UniProt P31645) (P31645 whole entry): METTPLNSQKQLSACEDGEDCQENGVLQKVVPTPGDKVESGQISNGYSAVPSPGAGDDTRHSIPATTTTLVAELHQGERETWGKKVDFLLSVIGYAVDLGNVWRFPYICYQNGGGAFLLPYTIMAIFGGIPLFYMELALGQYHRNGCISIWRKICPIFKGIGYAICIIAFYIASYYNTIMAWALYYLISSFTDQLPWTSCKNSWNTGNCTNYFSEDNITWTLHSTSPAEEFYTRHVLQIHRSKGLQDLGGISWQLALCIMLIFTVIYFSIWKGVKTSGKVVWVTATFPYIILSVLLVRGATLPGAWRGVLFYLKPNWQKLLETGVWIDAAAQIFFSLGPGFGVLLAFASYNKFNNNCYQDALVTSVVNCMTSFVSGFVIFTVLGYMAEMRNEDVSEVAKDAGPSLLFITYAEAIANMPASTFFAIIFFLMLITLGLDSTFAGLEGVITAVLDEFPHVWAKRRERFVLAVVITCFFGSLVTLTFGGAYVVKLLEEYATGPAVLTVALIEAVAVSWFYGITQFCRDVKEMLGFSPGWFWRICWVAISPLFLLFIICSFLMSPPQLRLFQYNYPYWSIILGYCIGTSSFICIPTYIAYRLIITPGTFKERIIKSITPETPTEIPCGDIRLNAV
Chain of Sodium-dependent noradrenaline transporter (P23975 whole entry): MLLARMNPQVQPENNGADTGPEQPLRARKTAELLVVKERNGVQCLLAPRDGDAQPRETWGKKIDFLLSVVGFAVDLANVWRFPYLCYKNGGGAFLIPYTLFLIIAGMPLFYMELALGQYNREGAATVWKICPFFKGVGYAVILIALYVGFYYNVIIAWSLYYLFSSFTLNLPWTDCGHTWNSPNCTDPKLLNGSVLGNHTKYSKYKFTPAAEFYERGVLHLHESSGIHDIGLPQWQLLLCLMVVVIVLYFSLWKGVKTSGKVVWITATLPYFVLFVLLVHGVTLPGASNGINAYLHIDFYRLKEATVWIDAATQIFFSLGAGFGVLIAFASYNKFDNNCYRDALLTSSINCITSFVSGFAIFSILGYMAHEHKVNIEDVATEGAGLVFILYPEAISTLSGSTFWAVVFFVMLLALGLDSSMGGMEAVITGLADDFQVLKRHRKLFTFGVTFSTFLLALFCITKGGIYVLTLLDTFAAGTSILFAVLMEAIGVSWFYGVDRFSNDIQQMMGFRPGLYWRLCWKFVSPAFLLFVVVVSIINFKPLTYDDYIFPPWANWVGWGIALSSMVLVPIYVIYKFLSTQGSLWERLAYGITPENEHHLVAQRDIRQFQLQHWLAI
Chain of Histamine H3 receptor (Q9Y5N1 whole entry): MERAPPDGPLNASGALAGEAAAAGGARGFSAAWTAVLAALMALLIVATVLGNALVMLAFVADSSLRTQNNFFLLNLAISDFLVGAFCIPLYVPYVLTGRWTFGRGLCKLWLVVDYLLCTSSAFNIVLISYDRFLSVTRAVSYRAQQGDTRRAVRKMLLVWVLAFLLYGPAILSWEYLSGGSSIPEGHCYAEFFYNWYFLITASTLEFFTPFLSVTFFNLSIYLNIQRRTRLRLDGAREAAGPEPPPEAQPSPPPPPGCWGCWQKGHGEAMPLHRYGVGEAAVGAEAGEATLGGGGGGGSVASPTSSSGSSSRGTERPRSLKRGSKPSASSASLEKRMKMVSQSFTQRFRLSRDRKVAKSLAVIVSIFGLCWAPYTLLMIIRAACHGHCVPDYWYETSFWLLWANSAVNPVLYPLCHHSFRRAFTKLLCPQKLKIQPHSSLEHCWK

With `COc1ccc([C@@H]2CN(C)Cc3cc(OCCCN4CCC(F)CC4)ccc32)cc1`, the affinity in [1] corresponds to a Ki of 2.7 nM.
`CNCc1cc(C#CCCN2CCOCC2)ccc1Oc1ccc(SC)cc1`: the Ki stood at 290 nM in series [2] and 700 nM in [3].
As for `CCN(CC)CCCOc1cc2c(cn1)C(c1ccc(Cl)c(Cl)c1)CN(C)C2` (stereo not given), the Ki came to 26 nM in [1] and 7 nM on Histamine H3 receptor.
`CNCc1cc(C#CCCN2CCOCC2)ccc1Oc1ccc(Cl)cc1`: the results for the concentration at 3 h in series [4] and in [7] were 1700 nM and 40 nM, respectively. Moreover, the concentration at 1 h in series [5] was 68 nM; in [6] it was 1380 nM. The concentration at 6 h came to 28 nM in series [8] and 1660 nM in [9].
As for `CNCc1cc(C#CCCN2CCOCC2)ccc1Oc1cccc(F)c1`, the concentration at 3 h in series [4] stood at 1420 nM; in series [7], 91 nM. The concentration at 1 h came to 110 nM in series [5] and 820 nM in series [6]. For the same molecule, the figures for the concentration at 6 h in [8] and in series [9] were 48 nM and 1870 nM, respectively.
For the molecule `CNCc1cc(C#CCCN2CCOCC2)ccc1Oc1ccc(C(F)(F)F)cc1`, the concentration at 3 h in [4] is 4650 nM; in series [7] it was 310 nM. Also, the figures for the concentration at 1 h in series [5] and in series [6] were 240 nM and 1770 nM, respectively. For the same molecule, the concentration at 6 h in [8] stood at 150 nM; in [9], 5400 nM.
On to `CNCc1cc(C#CCCN2CCOCC2)ccc1Oc1ccc(Cl)c(C(F)(F)F)c1`, for which the concentration at 3 h was determined as 1860 nM in [4] and 120 nM in [7]. The concentration at 1 h turned out to be 53 nM in [5] and 370 nM in series [6]. The concentration at 6 h in series [8] was found to be 110 nM; in series [9], 3560 nM.
For the molecule `CNCc1cc(C#CCCN2CCSCC2)ccc1Oc1ccc(SC)cc1`, the concentration at 3 h in series [4] and in series [7] was 360 nM in each case. The concentration at 1 h came out at 45 nM in [5] and 87 nM in [6]. Besides, the concentration at 6 h came to 250 nM in [8] and 10 nM in series [9].
`CNCc1cc(C#CCCN(C)C2CC2)ccc1Oc1ccc(SC)cc1`: the concentration at 3 h in series [4] is 220 nM; in series [7] it was 24 nM. Also, the Ki in series [2] is 250 nM; in series [3], 400 nM. Besides, the figures for the concentration at 1 h in series [5] and in [6] were 39 nM and 200 nM, respectively. For the same molecule, the concentration at 6 h in series [8] worked out at 12 nM; in [9], 240 nM.
As for `CNCc1cc(C#CCCN2CCNC(=O)C2)ccc1Oc1ccc(SC)cc1`, affinity in series [1] was put at a Ki of 1.3 nM.
For `CNCc1cc(Br)ccc1Oc1ccc(SC)cc1`, the figures for the Ki (in [10]; in series [1]; at Histamine H3 receptor) were 0.5 nM, 1.7 nM and 9000 nM, respectively.
As for `CNCc1cc(C#CCCN2CCC(F)CC2)ccc1Oc1ccc(SC)cc1`, the concentration at 3 h came out at 63 nM in series [4] and 8 nM in series [7]. The Ki in series [2] is 96 nM; in series [3], 190 nM. In addition, the concentration at 1 h is 23 nM in series [5] and 44 nM in [6]. Moreover, the values for the concentration at 6 h in series [8] and in series [9] were 10 nM and 130 nM, respectively.
Turning to `CNCc1cc(C#CCCN2CCOCC2)ccc1Oc1ccc(SC)c(C)c1`, the Ki in series [2] stood at 240 nM; in series [3], 1000 nM.
`CNCc1cc(C#CCCN2CCOCC2)ccc1Oc1cccc(Cl)c1`: the concentration at 3 h was 5130 nM in [4] and 230 nM in series [7]. The concentration at 1 h in [5] was determined as 180 nM; in series [6] it was 2370 nM. The concentration at 6 h turned out to be 270 nM in series [8] and 10100 nM in series [9].
With `CNCc1cc(C#CCCN2CCOCC2)ccc1Oc1ccc(F)cc1Cl`, the concentration at 3 h in [4] was 440 nM; in [7] it was 18 nM. Besides, the values for the concentration at 1 h in series [5] and in [6] were 30 nM and 270 nM, respectively. The values for the concentration at 6 h in [8] and in [9] were 8 nM and 400 nM, respectively.
`CNCc1cc(C#CCCNC2CC2)ccc1Oc1ccc(SC)cc1`: the concentration at 3 h in series [4] stood at 320 nM; in series [7], 32 nM. The concentration at 1 h in [5] was found to be 17 nM; in series [6], 120 nM. In addition, the concentration at 6 h in series [8] turned out to be 27 nM; in series [9], 520 nM.
